Type in all cases: functional, cell-based
Assay [1] concerns CCRF-CEM. As to the kind of experiment: In vitro inhibitory effect on growth of human T-cell acute lymphoblastoid leukemic CCRFCEM cell lines. The method, boiled down: (§1)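 MTT growth-inhibition assay (Carmichael method). Tumor cells seeded at 1 × 10^4 per well and incubated with or without compound for 72 h. MTT then added and OD(550-660 nm) read. % inhibition = [1 − (OD sample / OD control)] × 100. IC50 (μg/mL) taken as the concentration giving 50% inhibition of cell growth.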

Assay [2] concerns K562. The assay can be described thus: In vitro inhibitory effect on growth of human chronic myelogenous leukemic K562 cell lines. The gist of the method:
as §1

In assay [3] the test system is L1210. As to the kind of experiment: In vitro inhibitory effect on growth of mouse leukemic L1210 cell lines. The gist of the method:
as §1

For assay [4], the system named is MOLT-4. The assay can be described thus: In vitro inhibitory effect on growth of human T-cell acute lymphoblastic leukemic MOLT 4 cell lines. The gist of the method:
as §1

Assay [5] concerns SW480. The assay can be described thus: In vitro inhibitory effect on growth of human colon adenocarcinoma cell lines (SW480). The gist of the method: as §1
Assay [6] deals with T-24. As to the kind of experiment: In vitro inhibitory effect on growth of human bladder transitional-carcinoma cell lines (T24). The method, boiled down:
as §1

Assay [7] concerns TE-2. The assay can be described thus: In vitro inhibitory effect on growth of human esophagus […] cell lines (TE2). The method, boiled down: as §1
Assay [8] has as its system PC10. As to the kind of experiment: In vitro inhibitory effect on growth of human lung squamous cell carcinom cell lines (PC10). The method, boiled down:
as §1

Assay [9] relates to PC10. The assay can be described thus: In vitro inhibitory effect on growth of human lung squamous cell carcinoma cell lines (PC10). The gist of the method:
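Cells seeded at 1 × 10^4/well and incubated with or without compound for 72 h. MTT was then added and OD(550-660 nm) was read. % inhibition = [1 − (OD of sample well / OD of control well)] × 100. IC50 (μg/mL) is the concentration giving 50% inhibition of cell growth.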

Values after ≈ are worked out from the molar mass of the structure shown. A value given as a limit tells only on which side of the number the result lay.

With `C=C1C(n2ccc(N)nc2=O)O[C@H](CO)[C@@H]1O` (some centres undefined), the IC50 in [1] turned out to be 0.047 µg/mL (≈ 0.196 µM); in [2], 1.2 µg/mL (≈ 5.02 µM); in assay [3] it was 0.11 µg/mL (≈ 0.46 µM); in assay [4] it was 0.025 µg/mL (≈ 0.105 µM); in [5], 3.8 µg/mL (≈ 15.9 µM); in assay [6] it was 3.7 µg/mL (≈ 15.5 µM). The IC50 is 2.9 µg/mL (≈ 12.1 µM) in assay [7] and 60.5 µg/mL (≈ 253 µM) in assay [8].

As to `Nc1ccn([C@@H]2O[C@H](CO)[C@@H](O)[C@@H]2O)c(=O)n1` [CYTARABINE], the IC50 is 0.065 µg/mL (≈ 0.267 µM) in assay [1]; 3.2 µg/mL (≈ 13.2 µM) in assay [2]; 0.097 µg/mL (≈ 0.399 µM) in assay [3]; 0.056 µg/mL (≈ 0.23 µM) in assay [4]; greater than 100 µg/mL in [9]; greater than 100 µg/mL in assay [5]. Besides, the IC50 in [6] and in assay [7] was greater than 100 µg/mL throughout.

For the molecule `O=c1[nH]cc(F)c(=O)[nH]1` [FLUOROURACIL], the IC50 is 40 µg/mL (≈ 308 µM) in assay [1]; 38 µg/mL (≈ 292 µM) in assay [2]; 0.32 µg/mL (≈ 2.46 µM) in [3]; 3.8 µg/mL (≈ 29.2 µM) in assay [4]; greater than 100 µg/mL in assay [9]; 3.3 µg/mL (≈ 25.4 µM) in assay [5]. Moreover, the figures for the IC50 in [6] and in [7] were 6.1 µg/mL (≈ 46.9 µM) and 3.9 µg/mL (≈ 30 µM), respectively.

Usually IC50 stands for the midpoint of a concentration-inhibition curve. A low value points to greater potency in that assay.
